Bioassay records as filed in PubChem BioAssay.
Dynein cargo inh: blocks dynein driven cargo transport along microtubules. z-score, hits read low. hit rate 0.47% among 220,000. 3617.4 mouse cells, GR-EGFP nuclear translocation imaging; test concentration mostly 20 µM; stimulated with dexamethasone, 1 µM; hits give low values. AID 1381;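 active = plate z-score of nuclear minus cytoplasmic receptor signal below a set negative limit, without overly bright fluorescence or cell loss, cut at about -3.5 in these data, passing the limit was not always enough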;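 also: z-score of nuclear minus cytoplasmic ring GR-EGFP intensity difference per well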
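medium = tetracycline-free induction medium containing charcoal-stripped FBS | also added = 1.0 µM final dexamethasone stimulus | schedule = 48 h induction, 1 h compound, 30 min dex at 37 °C | technique = fixed, Hoechst-stained cells imaged at 10x for EGFP | measure = GR-EGFP nuclear translocation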
S1P4 agonist: activates the human S1P4 receptor; O95977; hit rate 0.35% among 220,000; activation, % at 4.98 µM; S1P4-expressing cell line, agonist reporter assay; in the data active = activation above about 11%
Target sequence (O95977 whole entry, looked up): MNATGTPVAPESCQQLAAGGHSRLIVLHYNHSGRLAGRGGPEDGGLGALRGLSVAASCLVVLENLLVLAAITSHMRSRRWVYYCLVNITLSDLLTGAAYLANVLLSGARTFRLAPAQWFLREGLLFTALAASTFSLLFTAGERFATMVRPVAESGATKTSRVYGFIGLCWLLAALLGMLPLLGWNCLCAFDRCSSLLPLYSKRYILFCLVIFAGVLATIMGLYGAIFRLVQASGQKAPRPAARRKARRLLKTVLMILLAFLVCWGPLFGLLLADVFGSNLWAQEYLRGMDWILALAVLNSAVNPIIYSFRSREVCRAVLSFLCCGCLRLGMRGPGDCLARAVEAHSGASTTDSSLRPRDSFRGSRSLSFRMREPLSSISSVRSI
L929 necroptosis: blocks zVAD induced death of L929 cells. AID 1377. hit rate 0.38% among 220,000. viability rescue, % at 10 µM. L929 zVAD necroptosis rescue, ATP luminescence, 24 h; with zVAD 60 µM;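 active = activation, scaled between plate controls, above about 75%, limit read from the data; inactive = activation under that limit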
S1P4 antag: blocks the human S1P4 receptor. O95977. S1P4-expressing cells, antagonist mode, reporter read-out. inhibition, % at 4.98 µM. hit rate 0.26% among 220,000; in the data active = inhibition above about 29%
TNF necrop inh: TNF-alpha cell death inhibition in Jurkat FADD-/- cells; Jurkat FADD-/- TNF necroptosis rescue, ATP luminescence, 24 h; 0 = TNF only, 100 = no-TNF cells; activation (protection from cell death), % at 10 µM; hit rate 0.068% among 220,000; AID 463075;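 active = activation, meaning protection from cell death, of at least 50% relative to plate controls; inactive = activation below 50%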;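 also: necroptosis triggered by 40 ng/mL TNF-alpha added together with compound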
TbHK1 inh: T. brucei hexokinase 1 inhibition; AID 1430; hit rate 0.11% among 220,000; recombinant TbHK1, G6PDH-coupled NADH A340; inhibition, % at 10 µM;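 active = inhibition of 50% or more in the single-dose primary screen; inactive = inhibition below 50%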
zVAD death conf: confirmed blocker of zVAD induced death in L929 cells | shares compounds with L929 necroptosis | activation (protection from necroptosis), % at 10 µM | L929 zVAD-induced necroptosis rescue, ATP luminescence, 24 h | AID 463117 | hit rate 16% among 760;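 active = mean protection from necroptosis of at least 50% over duplicate tests; inactive = mean protection below 50%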
Each line names hits and unclear results; the compound was inactive in the other large screens (follow-up assays come after a bar, where shown). The list is not random: actives were taken first. Their share in the collection is about 1.5%.

CCOC(=O)c1ccc(NC(=O)CC2Sc3ncnn3C2=O)cc1 (configuration not stated)	none
Nc1nc2c(nc(SCc3ccccc3Br)n2C2OC(CO)C(O)C2O)c(=O)[nH]1 (configuration not stated)	none
COCCNS(=O)(=O)c1ccc(SC)cc1	TNF necrop inh 50
O=C(Cc1ccccc1)N/N=C/c1ccc2c(c1)OCO2	none
Cc1cc(C)n(CC(=O)c2ccc(Cl)cc2)n1	none
O=C(NCCN1CCOCC1)c1ccc2c(c1)ncn2C1CCCCC1	L929 necroptosis 88
O=c1cc(C(F)(F)F)nc(-c2ccccc2)[nH]1	none
COc1ccc(NC(=O)c2cccc(-n3c(C)ccc3C)c2)c(OC)c1	none
CCn1nc([N+](=O)[O-])c(C(C#N)c2nc3ccccc3n2C)c(Cl)c1=O (configuration not stated)	none
CS(=O)(=O)N1N=C(c2cccs2)CC1c1ccccc1F (configuration not stated)	none
Cc1csc(SCC(=O)NC(=O)NC2CCCC2)n1	TNF necrop inh 56
COc1ccc(-c2nc3c(-c4ccccc4)cnn3cc2C)cc1F	TNF necrop inh 51
CC(C)c1ccc(C(=O)NC(=S)Nc2ccc3[nH]c(=O)[nH]c3c2)cc1	L929 necroptosis 81 | zVAD death conf inactive
Cc1ccc(/C=C/C(=O)Nc2ccc(S(N)(=O)=O)cc2)o1	none
COc1ccc(NC(=O)Nc2cccc(OC)c2)cc1	none
COc1ccc(C2(C)NC(=O)N(CC(=O)Nc3ccc(S(=O)(=O)N4CCCC4)cc3)C2=O)cc1 (configuration not stated)	none
Cc1cccc(NC(=O)Nc2ccc(C)cc2Br)c1	none
CC(=O)N(CC1CCCO1)c1nnc(-c2ccccn2)s1 (configuration not stated)	TNF necrop inh 65
CCC(=O)Nc1ccc(C(=O)CSc2nc3ccc(C)cc3[nH]2)cc1	L929 necroptosis 76 | zVAD death conf inactive
O=[N+]([O-])c1ccc(/C=N/Nc2ncc(-c3ccccc3)cn2)cc1	L929 necroptosis 79 | zVAD death conf inactive
COc1ccc2[nH]c3c(NCCC4=CCCCC4)ncnc3c2c1	none
CC(=O)Nc1ccc(NC(=O)COC(=O)c2c3c(nc4ccccc24)CCN(Cc2ccccc2)C3)cc1	none
CCC(=O)NC1=C(Cl)C(=O)C(NC(=O)CC)=C(Cl)C1=O	none
CC1CC(C)CN(C(=O)CSc2nnc(-c3ccc(Cl)cc3)o2)C1 (configuration not stated)	L929 necroptosis 83
N#C/C(=C\c1ccc[nH]1)C(=O)N1CCCCC1	none
Cc1cccc2c(N=Nc3ccc(S(=O)(=O)Nc4ccc(Cl)cc4)cc3[N+](=O)[O-])c(O)[nH]c12	none
COc1ccc(NS(=O)(=O)c2ccc3c(c2)NC(=O)CO3)cc1	none
O=C(CNC(=O)c1ccc(S(=O)(=O)N2CCCC2)cc1)N/N=C/c1ccco1	none
CS(=O)(=O)N1CCc2cc(C(=O)N3CCCCC3)ccc21	none
COC(=O)C1=C(NC(=O)c2cccs2)CCS1	TbHK1 inh 66
N=c1oc2cc(O)ccc2cc1C(=O)Nc1ccccn1	S1P4 agonist 74
CCN1CCN(Cc2ccc(NC(=O)c3ccc(C)c(NC(=O)c4ccnnc4)c3)cc2C(F)(F)F)CC1	L929 necroptosis 76 (no result: S1P4 agonist, S1P4 antag) | zVAD death conf 56
Nn1c(SCc2ccc(F)cc2)nnc1-c1ccncc1	none
O=C(CSCc1ccc([N+](=O)[O-])cc1)NC1CCCCCC1	TNF necrop inh 63
O=[N+]([O-])c1ncn(Cc2c(Cl)cccc2Cl)n1	L929 necroptosis 94, TNF necrop inh 96 | zVAD death conf inactive
COc1cccc(NC(=O)Nc2cc(Cl)ccc2C)c1	L929 necroptosis 77 | zVAD death conf inactive
Cc1ccnc(NC(=O)Nc2cccc(F)c2)c1	L929 necroptosis 92 | zVAD death conf inactive
COC(=O)[C@@H]1C[C@@H]2CC[C@@H](O)C[C@@H]2N1Cc1ccccc1OS(=O)(=O)c1ccc(C)cc1	none (no result: S1P4 agonist, S1P4 antag)
C=C1C(=O)O[C@@H]2[C@H]1[C@@H](OC(=O)/C(C)=C/C)C/C(C)=C\C(=O)/C=C(\C)[C@@H]2O	L929 necroptosis 84 (no result: S1P4 agonist, S1P4 antag) | zVAD death conf inactive
CCOc1ccc(S(=O)(=O)NCCC(=O)OCC(=O)N2CC(=O)Nc3ccccc32)cc1	none
O=C(c1ccco1)N1CCN(c2c([N+](=O)[O-])nn(-c3cccc(Cl)c3)[n+]2[O-])CC1	none
CCC(=O)Nc1ccc(C(=O)NNC(=O)COc2cc(C)ccc2C)cc1	L929 necroptosis 85 | zVAD death conf inactive
CN(c1ccccc1)S(=O)(=O)c1ccc(C(=O)OCC(=O)NCc2cccs2)cc1	none
N#CCc1ccc(NC(=O)/C=C/c2ccc([N+](=O)[O-])o2)cc1	L929 necroptosis 85 | zVAD death conf inactive
CCSc1ccc2cc(OC)ccc2[n+]1CC	none
CCn1c(=O)[nH]c2cc(C(=O)Nc3cc(C)cc(C)c3)ccc2c1=O	none
CCC1=C(OC(=O)N(CC)CC)N2C(=O)OC(=NCCc3c[nH]c4ccccc34)[C@]2(Cc2ccccc2)[C@H]2C1=CC[C@H]1C(=O)NC(=O)[C@H]12	none (no result: S1P4 agonist, S1P4 antag)
CCN(CC)CCNC(=O)c1ccc(NC(=O)c2cn(-c3ccccc3)nc2-c2cccs2)cc1	Dynein cargo inh -7.3
COc1ccc(/C=C/C(=O)c2ccc(C)c([N+](=O)[O-])c2)cc1O	none
CCN1CCN(Cc2ccc(NC(=O)c3cc(NC(=O)c4cnn(-c5ccccc5)c4N)cc(OC)c3)cc2C(F)(F)F)CC1	L929 necroptosis 80 (no result: S1P4 agonist, S1P4 antag) | zVAD death conf 81
O=[N+]([O-])c1ncn(Cc2ccccc2Cl)n1	L929 necroptosis 88, TNF necrop inh 83 | zVAD death conf inactive
Cc1ccc(N=Nc2c(O)n(CN3CCOCC3)c3ccccc23)cc1	L929 necroptosis 85
COc1cc(/C=N/Nc2ccc(Cl)c(C(=O)O)c2)ccc1OC(=O)c1cccs1	S1P4 agonist 12
COc1cc(/C=C/C(=O)c2ccc(NS(=O)(=O)c3ccc(C)cc3)cc2)cc(OC)c1O	L929 necroptosis 103 | zVAD death conf inactive
COc1ccc(NC(=O)COc2nc3ccccc3nc2N2CCOCC2)c(OC)c1	none
Cc1cccc(NC(=O)Nc2cc(C)cc(C)n2)c1	L929 necroptosis 76 | zVAD death conf inactive
COc1ccccc1OCC(=O)Sc1ccc(C)cc1	none
CCOC(=O)c1cc(C(=O)OCC)c2ccccn2c1=O	none
Cc1[nH]c(=O)c(C(=O)/C=C/c2ccccc2F)c2c1CCCC2	L929 necroptosis 92
